Assay results pooled from the literature.
Each line is one published result; the experiments were not run side by side. ≈ marks a conversion by molar mass, not a printed value.

COc1cccc(Cc2cc(C)cc(=O)n2O)c1  MIC80 (Cryptococcus gattii; microbial growth): 2.3 µM (≈ 0.564 µg/mL)
CCCCCCCCCCCC(=O)OC[C@H]1O[C@@H](n2cc(C)c(=O)[nH]c2=O)C[C@@H]1O  MBC (Bacillus cereus; microbial killing, broth dilution): 8 µg/mL (≈ 18.8 µM)
CCC1(c2ccc(N)cc2)CCC(=O)NC1=O (centres unmarked)  IC50 (IOSE-144; cell growth or viability, CCK-8; 48 h): > 50000 nM
CC(C=CC(O)=C1C(=O)CNC1=O)=CC(C)C1OC2(C)OC(C(O)C=C2C)C1C (centres unmarked)  MIC (Bacillus cereus; microbial growth): > 100 µM
CCn1cc(C(=O)O)c(=O)c2ccc(C)nc21  MIC (Salmonella enterica; microbial growth; CHOLERAESUIS; 20 h, pH 5.5): 1 µg/mL
CC1=NN(CNC(=O)c2ccccn2)C(=O)C1=NNn1c(-c2ccccc2)nc2ccccc2c1=O  MIC (Salmonella enterica; microbial growth, broth dilution; PARATYPHI; 24 h): 104 µM
CC(=O)c1cccc(NC(=O)C(=O)[C@H](CC(C)C)NC(=O)[C@H](CC(C)C)NC(=O)[C@H](CC(C)C)NC(=O)OCc2ccccc2)c1  IC50 (RPMI-8226; cell growth or viability, MTS; 72 h): 48.7 nM
CC1=NN(CNc2ccc(O)cc2)C(=O)C1=NNn1c(-c2ccccc2)nc2ccccc2c1=O  MIC (Salmonella enterica; microbial growth, broth dilution; PARATYPHI; 24 h): 107 µM
COc1cc(Cc2cnc(N)nc2N)cc(OC)c1OC  MIC (Shigella dysenteriae; microbial growth, broth dilution; 24 h): 16 µg/mL
CCCCCCCCCCCC(=O)OC[C@H]1O[C@@H](n2cc(C)c(=O)[nH]c2=O)C[C@@H]1OC(=O)c1ccc(C(C)(C)C)cc1  MIC (Bacillus cereus; microbial growth, broth dilution): 2 µg/mL
CC(C)C[C@H](NC(=O)OCc1ccccc1)C(=O)N[C@@H](CC(C)C)C(=O)N[C@@H](CC(C)C)C(=O)C(=O)Nc1cccc2c1CCC2  IC50 (RPMI-8226; cell growth or viability, MTS; 72 h): 65.9 nM
CO/N=C(\C(=O)N[C@@H]1C(=O)N2C(C(=O)O)=C(CSc3nc(=O)c(=O)[nH]n3C)CS[C@H]12)c1csc(N)n1  MIC (Salmonella enterica; microbial growth; CHOLERAESUIS; 20 h, pH 7.2): 0.0625 µg/mL
NC[C@H]1O[C@H](O[C@H]2[C@H](O)[C@@H](O[C@H]3O[C@H](CO)[C@@H](O)[C@H](N)[C@H]3O)[C@H](N)C[C@@H]2N)[C@H](N)C[C@@H]1O  MIC (Bacillus cereus; microbial growth; ATCC11778): 18.8 µg/mL
O=c1[nH]cc(F)c(=O)[nH]1  MIC (Shigella dysenteriae; microbial growth, broth dilution; 24 h): 4 µg/mL
Cc1cc(Cc2ccccc2)n(O)c(=O)c1  MIC80 (Cryptococcus gattii; microbial growth): 1.7 µM (≈ 0.366 µg/mL)
CCN1CCN(c2cc3c(cc2F)c(=O)c(C(=O)O)cn3C2CC2)CC1  MIC (Salmonella enterica; microbial growth; CHOLERAESUIS; 20 h, pH 7): 0.0625 µg/mL
COC[C@H](NC(=O)OCc1ccccc1)C(=O)N[C@@H](Cc1ccccc1)C(=O)N[C@@H](CC(C)C)C(=O)C(=O)Nc1ccccc1  IC50 (RPMI-8226; cell growth or viability, MTS; 72 h): 437 nM
Cc1cc(C2CCCCC2)n(O)c(=O)c1  MIC80 (Cryptococcus gattii; microbial growth): 2.3 µM (≈ 0.477 µg/mL)
CC1=NN(CNC(=O)c2ccccc2)C(=O)C1=NNn1c(-c2ccccc2)nc2ccccc2c1=O  MIC (Salmonella enterica; microbial growth, broth dilution; PARATYPHI; 24 h): 51.9 µM
CC1=CC[C@H]2O[C@]1(C)O[C@H]([C@H](C)/C=C(C)/C=C/C(O)=C1/C(=O)CNC1=O)[C@H]2C  MIC (Bacillus cereus; microbial growth): 3.13 µM
COc1ccccc1Cc1cc(C)cc(=O)n1O  MIC80 (Cryptococcus gattii; microbial growth): 1.5 µM (≈ 0.368 µg/mL)
C[C@H]1O[C@@H](O[C@H]2[C@@H](O)C[C@H](O[C@H]3[C@@H](O)C[C@H](O[C@H]4CC[C@@]5(C)[C@H](CC[C@@H]6[C@@H]5C[C@@H](O)[C@]5(C)[C@@H](C7=CC(=O)OC7)CC[C@]65O)C4)O[C@@H]3C)O[C@@H]2C)C[C@H](O)[C@@H]1O  IC50 (ReNcell VM; cell growth or viability; 24 h): ~560 nM
Cc1cc(NS(=O)(=O)c2ccc(N)cc2)no1  MIC (Salmonella enterica; microbial growth; CHOLERAESUIS; 20 h, pH 7.2): 2050 µg/mL
